From paper PMC4744243 (Oncogene, 2015)
Read-outs that look alike come from different tables or passages of the source.

What was measured:
PRC2^Y111L = PRC2^Y111L (Homo sapiens, UniProt Q15910, Y111L); format: biochemical; details: for IC50: read-out: IC50 Y111L, [SAM] 1 µM; for IC50 Y111L: [SAM] 20 μM
PRC2^Y641N/Y661D = PRC2^Y641N/Y661D (Homo sapiens, UniProt Q15910, Y641N/Y661D); format: biochemical; details: for IC50: read-out: IC50 Y641N/Y6661D, [SAM] 20 μM
EZH2 WT = details: read-out: half-maximal inhibition (IC50); cited from earlier work
PRC2^WT = PRC2^WT (Homo sapiens, UniProt Q15910); format: biochemical; details: read-out: IC50 WT, [SAM] 1 µM
[1] = system: H3K4, K9, K36 and K79 methylation; experiment: Western blot and histone profiling of other H3 methylation marks; format: cell-based; details: 2 or 10 µM, 3 days
Summary of the method: (§1)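 Karpas422 parental cells were grown in RPMI-1640 with 10% FBS at 37 °C and 5% CO2. Histones were extracted from pellets of 5 × 10^6 cells with a histone purification kit. Free lysines were blocked by derivatization, and methylated H3 peptides were then analysed by high-resolution mass spectrometry.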

EZH2 Y641 mutant = details: read-out: half-maximal inhibition (IC50); cited from earlier work
[2] = system: K-P (KARPAS422-parental cells); format: cell-based; details: 10 μM for 6 days
[3] = system: H3K27Me2 and Me3 in K-P cells; experiment: Western blot of H3K27 methylation; format: cell-based; details: K-P cells treated with increasing doses
[4] = system: H3K27Me3 peptides in K-P cells; experiment: Histone tail profiling by mass spectrometry; format: cell-based; details: 2 or 10 µM, 3 days, vs DMSO control
Summary of the method: as §1

[5] = system: K-R2- and K-R10-derived cell clones; format: cell-based; details: four K-R2- and K-R10-derived clones; 6-day
tumor xenograft = details: high-dose treatment; after cessation of the dosing; cited from earlier work
[6] = system: K-P (KARPAS422-parental cells); details: 6-day, compared with EI1
WSU-DLCL2 xenograft = details: high-dose; 28-day treatment cycle; cited from earlier work

Chain of PRC2^Y111L (Q15910 whole entry Y111L): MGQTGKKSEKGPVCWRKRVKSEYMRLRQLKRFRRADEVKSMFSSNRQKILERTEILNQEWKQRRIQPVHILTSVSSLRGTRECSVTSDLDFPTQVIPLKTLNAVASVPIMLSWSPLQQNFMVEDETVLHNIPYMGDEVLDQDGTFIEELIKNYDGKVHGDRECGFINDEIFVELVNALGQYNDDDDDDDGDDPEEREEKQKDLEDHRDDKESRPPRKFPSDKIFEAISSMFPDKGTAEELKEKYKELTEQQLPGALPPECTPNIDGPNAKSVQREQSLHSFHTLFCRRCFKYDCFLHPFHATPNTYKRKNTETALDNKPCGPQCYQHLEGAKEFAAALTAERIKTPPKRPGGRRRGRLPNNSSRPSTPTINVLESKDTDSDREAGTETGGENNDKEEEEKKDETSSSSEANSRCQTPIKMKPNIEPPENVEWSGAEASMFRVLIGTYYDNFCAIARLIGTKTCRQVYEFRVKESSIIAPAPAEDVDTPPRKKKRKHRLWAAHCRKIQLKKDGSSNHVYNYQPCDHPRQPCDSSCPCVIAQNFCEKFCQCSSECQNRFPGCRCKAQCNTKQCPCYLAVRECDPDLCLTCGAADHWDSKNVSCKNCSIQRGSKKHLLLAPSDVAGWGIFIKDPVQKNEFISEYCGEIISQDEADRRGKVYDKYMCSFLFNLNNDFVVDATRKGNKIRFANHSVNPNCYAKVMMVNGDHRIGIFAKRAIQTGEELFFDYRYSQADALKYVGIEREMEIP
Chain of PRC2^Y111L (O75530 whole entry partner): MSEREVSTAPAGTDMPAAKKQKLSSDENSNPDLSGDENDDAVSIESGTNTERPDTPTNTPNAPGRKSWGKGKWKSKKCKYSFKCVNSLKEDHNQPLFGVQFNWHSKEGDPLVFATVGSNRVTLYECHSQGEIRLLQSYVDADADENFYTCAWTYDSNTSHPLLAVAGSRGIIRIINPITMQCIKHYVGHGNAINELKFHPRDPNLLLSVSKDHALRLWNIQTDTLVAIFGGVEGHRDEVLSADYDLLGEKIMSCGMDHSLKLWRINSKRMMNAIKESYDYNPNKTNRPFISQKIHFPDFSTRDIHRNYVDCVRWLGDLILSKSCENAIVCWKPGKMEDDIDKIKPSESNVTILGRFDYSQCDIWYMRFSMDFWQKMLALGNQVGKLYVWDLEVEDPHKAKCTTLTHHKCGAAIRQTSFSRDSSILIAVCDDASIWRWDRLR
Chain of PRC2^Y111L (Q15022 whole entry partner): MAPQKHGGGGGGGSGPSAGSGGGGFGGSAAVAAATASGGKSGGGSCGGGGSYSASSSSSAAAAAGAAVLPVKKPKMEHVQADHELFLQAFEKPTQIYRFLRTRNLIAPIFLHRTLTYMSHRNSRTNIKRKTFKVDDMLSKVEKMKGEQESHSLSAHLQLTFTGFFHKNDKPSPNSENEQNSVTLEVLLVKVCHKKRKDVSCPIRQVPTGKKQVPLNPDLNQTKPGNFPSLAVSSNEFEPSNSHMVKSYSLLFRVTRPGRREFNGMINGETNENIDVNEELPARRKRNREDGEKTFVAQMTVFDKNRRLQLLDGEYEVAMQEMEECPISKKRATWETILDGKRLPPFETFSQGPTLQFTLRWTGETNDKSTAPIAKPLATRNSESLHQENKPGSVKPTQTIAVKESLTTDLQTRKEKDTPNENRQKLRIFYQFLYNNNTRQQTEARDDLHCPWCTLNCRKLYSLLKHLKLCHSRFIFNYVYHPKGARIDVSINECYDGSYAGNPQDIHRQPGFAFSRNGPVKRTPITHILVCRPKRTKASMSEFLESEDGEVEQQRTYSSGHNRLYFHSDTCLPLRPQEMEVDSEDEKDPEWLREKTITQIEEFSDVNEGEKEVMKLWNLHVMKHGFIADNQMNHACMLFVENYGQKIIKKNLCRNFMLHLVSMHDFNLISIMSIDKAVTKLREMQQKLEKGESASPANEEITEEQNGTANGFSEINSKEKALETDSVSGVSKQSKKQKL
Chain of PRC2^Y641N/Y661D (Q15910 whole entry Y641N/Y661D): as the sequence (Q15910 whole entry Y111L) above, with L111Y, Y641N, Y661D counted along it
Chain of PRC2^Y641N/Y661D (O75530 whole entry partner): as the sequence (O75530 whole entry partner) above
Chain of PRC2^Y641N/Y661D (Q15022 whole entry partner): as the sequence (Q15022 whole entry partner) above
Chain of PRC2^WT (Q15910 whole entry): as the sequence (Q15910 whole entry Y111L) above, with L111Y counted along it
Chain of PRC2^WT (O75530 whole entry partner): as the sequence (O75530 whole entry partner) above
Chain of PRC2^WT (Q15022 whole entry partner): as the sequence (Q15022 whole entry partner) above

Row | Structure (SMILES) | IC50 (PRC2^Y111L; substrate H3K27Me0 peptide) | IC50 (PRC2^Y111L; substrate H3K27Me1 peptide) | IC50 Y111L (PRC2^Y111L; substrate H3K27Me0 peptide) | IC50 Y111L (PRC2^Y111L; substrate H3K27Me1 peptide) | IC50 against PRC2^Y641N/Y661D, fold weaker compared with PRC2^Y641N (PRC2^Y641N/Y661D; 1 μM SAM, both H3K27Me1 and Me2 substrates) | IC50 (PRC2^Y641N/Y661D; substrate H3K27Me1 peptide) | IC50 (PRC2^Y641N/Y661D; substrate H3K27Me2 peptide) | IC50 (EZH2 WT) | IC50 (PRC2^WT; substrate H3K27Me0 peptide) | IC50 (PRC2^WT; substrate H3K27Me1 peptide) | decrease in H3K4, K9, K36 and K79 methylation [1] | IC50 (EZH2 Y641 mutant) | reduction of BrdU incorporation compared with DMSO control [2] | H3K27Me2 and Me3 levels (western blot) [3] | decrease of K27Me3 methylated peptides [4] | growth inhibition in cell proliferation assay [5] | anti-tumor effect in tumor xenograft studies (tumor xenograft) | growth arrest (growth inhibition) in proliferation assay [6] | anti-tumor effect in WSU-DLCL2 xenograft model (WSU-DLCL2 xenograft)
1 | CCC(CC)n1ccc2c(C(=O)NCc3c(C)cc(C)[nH]c3=O)cc(C#N)cc21 [EI1] | 3100 nM | 4200 nM | inactive | inactive | > 300 fold | > 25000 nM | > 25000 nM | 10 to 20 nM | 20 nM | 9 nM | no noticeable decrease | 10 to 20 nM | > 90% | both H3K27Me2 and Me3 levels decreased | > 2 fold | refractory |  |  | 
2 | CCN(c1cc(-c2ccc(CN3CCOCC3)cc2)cc(C(=O)NCc2c(C)cc(C)[nH]c2=O)c1C)C1CCOCC1 [EPZ-6438, reference compound] |  |  |  |  |  |  |  |  |  |  | no noticeable decrease |  | > 90% |  |  | refractory | complete tumor regression without tumor regrowth | more potent in inducing growth arrest | partial tumor regression
